Sampled rows, rich in hits. Any-hit rate of the full collection: about 4.5%.
Mdm2 ligase inh – MDM2-luciferase reporter signal enhancers, primary screen, MDM2 E3 ligase inhibitor project, cell-based, luminescence, 1536-well; cell-based MDM2 ubiquitination luciferase reporter, 2 h; 0 = plate control, 100 = twice control, blank-subtracted; 210,000 compounds, 0.11% hits; E3 ubiquitin-protein ligase Mdm2 (Homo sapiens), Q00987; signal enhancement, % at 5 µM;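 active = signal enhancement of 30% or more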;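 also: luminescence tracks abundance of the self-degrading MDM2-luciferase fusion protein; higher signal means inhibition of MDM2 E3 ligase activity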
Target sequence (Q00987 whole entry, looked up, the tested form may be a part): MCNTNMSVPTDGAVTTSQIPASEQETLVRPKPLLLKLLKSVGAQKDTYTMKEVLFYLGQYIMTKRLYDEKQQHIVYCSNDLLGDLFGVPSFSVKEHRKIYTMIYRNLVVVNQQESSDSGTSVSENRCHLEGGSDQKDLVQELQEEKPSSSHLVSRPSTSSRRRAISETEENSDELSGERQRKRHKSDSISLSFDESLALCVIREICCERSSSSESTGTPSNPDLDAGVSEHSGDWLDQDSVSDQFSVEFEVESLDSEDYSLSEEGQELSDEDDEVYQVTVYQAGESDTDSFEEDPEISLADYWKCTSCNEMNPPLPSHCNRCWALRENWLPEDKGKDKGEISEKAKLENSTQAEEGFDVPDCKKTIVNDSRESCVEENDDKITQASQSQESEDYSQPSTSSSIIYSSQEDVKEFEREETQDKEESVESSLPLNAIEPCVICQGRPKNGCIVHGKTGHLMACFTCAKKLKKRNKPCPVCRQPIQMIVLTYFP
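test system = mammalian cells stably expressing self-ubiquitinating, self-degrading MDM2 E3–luciferase fusion | quantity = 2000 cells/well | incubation = cell settling 4 h, compound treatment 2 h, both 37 °C | signal = luminescence with SteadyLite reagent, 15 min at room temperature | evaluation = % enhancement relative to plate controls after blank subtraction | benchmarks = plate controls and plate blanks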
APP 5'UTR act – activators of APP 5'UTR luciferase reporter, primary screen, SH-SY5Y cells. SH-SY5Y APP 5'UTR luciferase reporter, luminescence; zero percent = DMSO vehicle wells. activation, % at 2 µM. 190,000 compounds, 1% hits. AID 1276, 2008;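 active = activation above a set limit, based on mean plus 3 SD of controls, cut at about 140% in these data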
PERK inh – block of dimerizer-induced PERK translation repression, primary screen, PERK inhibitor project, CHO PERK-DD cells, SEAP luminescence, HTS; CHO PERK-DD fusion, SEAP luminescence translation reporter; inhibition, % at 5.6 µM; 220,000 compounds, 0.17% hits;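 active = inhibition above the mean inhibition of all tested compounds plus 3 SD, set separately per screening campaign, cut at about 2.9% in these data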;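 also: PERK kinase domain activated by AP20187 dimerizer at 100 nM; 0% = DMSO with dimerizer and 100% = rapamycin at 8.4 µM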
AHR activator – AHR activators, primary screen, cell-based, luminescence, luciferase reporter, human. Aryl hydrocarbon receptor (Homo sapiens), P35869. AHR-responsive luciferase reporter cells. activation, % at 5 µM. 320,000 compounds, 2.5% hits. AID 2796, 2010; in the data active = activation above about 47%;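 also: 0% = vehicle wells and 100% = reference agonist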
NF-kB expr up – activators of NF-kB expression in neurons, primary screen, cell-based, HTS. human neuronal cells, NF-kB reporter expression; active compounds read high. fold change at 12.5 µM. 190,000 compounds, 1.6% hits. AID 1239, 2008; in the data active = fold change above about 3.3
STAT1 activator – STAT1 signaling activators, primary screen, cell-based, HTS, luciferase reporter | AID 932, 2007 | NIH 3T3 STAT1-luciferase reporter, IFN-gamma, luminescence; 100% = IFN-gamma alone, no compound | activation (% of control), % at 5.5 µM | 200,000 compounds, 2.6% hits;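 active = activation above the screen-wide mean activation plus 3 SD, cut at about 130% in these data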;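 also: raw ratio to IFN-gamma control signal so 100% means no change and 0% no light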
STAT1 activ conf – STAT1 signaling activators, confirmation, cell-based, HTS, luciferase reporter. shares compounds with STAT1 activator. NIH 3T3 STAT1-luciferase reporter, IFN-gamma potentiation, luminescence; 100% = IFN-gamma EC80 alone, no compound. activation (% of control), % at 5.7 µM. 1,200 compounds, 97% hits. AID 1262, 2008;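 active = activation above a set limit carried over from the earlier primary STAT1 screen, cut at about 140% in these data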;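 also: simple ratio to median IFN-gamma plus DMSO wells so 0% means no light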
NFkB act – NF-kB reporter activators, TNF-alpha stimulated, counter-screen for STAT1 activator project, cell-based, HEK293T, luciferase luminescence | shares compounds with STAT1 activator | 100% = TNF-alpha with vehicle only | activation (% of control), % at 5.7 µM | 1,200 compounds, 43% hits;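 active = activation above the mean of solvent-only control wells plus 3 SD, set per campaign, cut at about 130% in these data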;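 also: TNF-alpha given at a submaximal dose yielding about 80% of full reporter signal; values are well signal over median control so 100% means no change and 0% no light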
STAT3 act STAT1c – STAT3 reporter activation by STAT1 hits, confirmation, counter-screen for STAT1 activator project, U3A cells, luciferase, luminescence. shares compounds with STAT1 activator. IL-6; cells lack STAT1; 100 = IL-6 alone, no compound effect. activation (% of control), % at 5.7 µM. 1,200 compounds, 46% hits;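 active = activation above the solvent-only control well mean plus 3 SD, set per plate batch, cut at about 110% in these data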;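 also: 0% = no luminescence and 100% = median IL-6 plus DMSO wells; higher means more STAT3 reporter activation so hits are non-selective activators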
Active calls of the source: *; x = no result given.

SMILES	Mdm2 ligase inh	APP 5'UTR act	PERK inh	AHR activator	NF-kB expr up	STAT1 activator	STAT1 activ conf	NFkB act	STAT3 act STAT1c
Cc1cccn2cc(COc3ccc(-c4ccccc4)cc3)nc12	1	44	1	x	1.7	162*	165*	106	115*
COc1ccc(N2CCN(S(=O)(=O)CCNC(=O)c3cccs3)CC2)cc1	x	x	x	7	x	x	x	x	x
COc1ccc(Nc2nc3ccccc3s2)cc1	-4	164*	1	2	7.2*	159*	224*	143*	106
c1nnc(NC2=NCCCCC2)s1	-10	-5	0	0	1.3	107	x	x	x
CC(=O)c1cnc(SCc2ccc(Cl)cc2)nc1C	-4	10	0	-3	4.7*	202*	172*	111	101
CCCCn1cnc2sc(-c3ccccc3)cc2c1=O	-2	0	-2	-9	5.9*	162*	218*	150*	111*
COc1ccc(Nc2nccc3c2nnn3C)cc1	-23	137*	0	62*	2.6	154*	167*	124	97
O=C(/C=C/c1ccc2c(c1)OCO2)Nc1nc2ccc(F)cc2s1	x	x	0	9	x	x	x	x	x
O=C(Nc1ccc2c(c1)CCC2)c1c(F)cccc1Cl	-19	100	1	3	4.2*	175*	196*	140*	112*
NS(=O)(=O)c1ccc(N2C(=O)C(=O)/C(=C(/O)c3ccccc3)C2c2ccc(Cl)cc2)cc1 (stereo unspecified)	-16	x	0	-1	x	x	x	x	x
CCCC(=O)Nc1ccc(-c2csc(N/N=C\c3ccncc3)n2)cc1	-26	x	0	2	x	x	x	x	x
Cc1ccc(Cc2cnc(NC(=O)c3cccs3)s2)cc1	-36	170*	-1	26	7.1*	171*	219*	143*	133*
O=C(Nc1ncc(Cc2ccccc2)s1)c1cccs1	-12	194*	-1	11	8.4*	154*	276*	142*	122*
C/C(=N\NC(=O)c1cc(-c2ccc(Br)s2)[nH]n1)c1ccncc1	x	x	x	40	x	x	x	x	x
O=C(CN1C(=O)CSc2ccc(S(=O)(=O)N3CCOCC3)cc21)NCc1ccc(Cl)cc1	x	x	x	0	x	x	x	x	x
COc1cc(Cl)c(NS(=O)(=O)c2cc3[nH]c(=O)c(=O)[nH]c3cc2C)c(OC)c1	x	x	x	3	x	x	x	x	x
Cc1ccsc1C(=O)N/N=C/c1ccc2c(c1)OCO2	-33	158*	1	10	6.2*	161*	226*	106	92
O=C(Nc1nc(-c2cccs2)cs1)c1ccco1	-6	196*	0	15	3.6*	159*	173*	134*	103
COc1ccc(S(=O)(=O)Nc2ccccc2N2CCOCC2)cc1[N+](=O)[O-]	x	x	1	1	x	x	x	x	x
Cc1ccc(C(=O)NCc2ccc3c(c2)OCO3)cc1C	x	x	x	13	x	x	x	x	x
COc1ccc(/C=N/NC(=O)c2ccc(Br)cc2)c(OC)c1	-9	-6	1	1	1.1	113	x	x	x
CCn1c(SCC(=O)Nc2ccc(N3CCOCC3)cc2)nnc1C1CC1	x	x	x	0	x	x	x	x	x
CCn1c(=O)c2sccc2n(Cc2cc(C(=O)OC)ccc2OC)c1=O	x	x	x	1	x	x	x	x	x
COCCCN(C(C)=O)c1nc(-c2ccc(OC)cc2)cs1	-13	8	-1	17	2.1	156*	145*	100	112*
Cc1nc(CSc2ccc(Br)cc2)cs1	x	x	x	-1	x	x	x	x	x
SMILES	Mdm2 ligase inh	APP 5'UTR act	PERK inh	AHR activator	NF-kB expr up	STAT1 activator	STAT1 activ conf	NFkB act	STAT3 act STAT1c
C=CC[C@H](CC(=O)N(CCO)Cc1ccccc1)C(=O)NCCOC(=O)[C@@H](CC=C)CC(=O)OC(C)(C)C	x	x	x	1	x	x	x	x	x
COc1ccc(NC(=O)C(Cl)=C(Cl)Cl)cn1	5	-30	0	x	1.9	97	x	x	x
c1ccc(Cn2c(-c3ccco3)nc3nc4ccccc4nc32)cc1	-8	61	-1	0	2.1	152*	158*	127	115*
COc1ccccc1C/C(N)=N/OC(=O)COc1cccc(C)c1C	-12	0	1	5	1.1	100	x	x	x
O=C(NCC1CCCO1)c1ccc(COc2ccccc2)cc1 (stereo unspecified)	x	x	x	5	x	x	x	x	x
CSc1ccc(CNC(C)(C)CO)cc1	-10	-2	1	1	0.96	101	x	x	x
CCOc1ccc2nc(N3CCCCCC3)sc2c1	-33	194*	0	-5	7.2*	191*	246*	144*	106
O=C(OCc1ccccc1F)c1cc2ccccc2cc1O	x	x	x	4	x	x	x	x	x
O=C(Nc1ccc2snnc2c1)N1CCOCC1	-8	-19	2	3	1.2	100	x	x	x
COc1ccc(-n2c(C)cc(C(=O)Cn3nnc4ccccc4c3=O)c2C)cc1	-29	18	0	6	1.3	155*	176*	106	99
COc1ccccc1/C=C/C(=O)NCCC1=CCCCC1	1	52	1	16	0.97	159*	170*	128	134*
CC(C)=CC(=O)Nc1nnc(-c2ccccc2)s1	-30	9	2	2	3.2	162*	196*	135*	104
C/C(=C\c1ccccc1)C(=O)Nc1nccs1	-20	99	1	x	2.6	154*	163*	123	95
C/C(=N\NC(=O)c1c[nH]c2ccccc12)c1ccccn1	-44	-47	0	43	0.92	157*	198*	120	105
Cc1ccc(-c2ccc(SCC(=O)NC3CCCC3)nn2)cc1	x	x	x	5	x	x	x	x	x

Compound activity deposited in PubChem BioAssay by several laboratories.
